Compound activity from PubChem.
LMPTP block = LMPTP phosphatase inhibitors, primary screen, biochemical, fluorescence intensity, uHTS; Low molecular weight phosphotyrosine protein phosphatase (Homo sapiens), P24666; recombinant LMPTP-A, OMFP fluorogenic substrate; inhibition, % at 20 µM; hit rate 0.22% among 360,000;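 active = compounds that cut the enzyme signal by at least half of the control window in the single-dose screen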;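 also: plate controls were DMSO wells with enzyme plus substrate for no effect and substrate without enzyme for full effect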
Target sequence (P24666 whole entry, looked up): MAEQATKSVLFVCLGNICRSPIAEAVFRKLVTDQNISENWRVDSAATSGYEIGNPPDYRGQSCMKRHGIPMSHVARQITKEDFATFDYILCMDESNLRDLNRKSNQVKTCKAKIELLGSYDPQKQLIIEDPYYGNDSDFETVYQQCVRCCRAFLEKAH
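Test system: LMPTP-A phosphatase enzyme; input: 0.625 nM LMPTP-A final; reagent: OMFP substrate, 400 µM final; compound dosing: 20 µM single dose, 3% DMSO; incubation: 50 min dark incubation at room temperature; measured by: endpoint fluorescence intensity from OMFP dephosphorylation; measure: % inhibition relative to no-enzyme and uninhibited control wells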
SUMO1 PPI mod = modulators of SUMO1 protein-protein interactions, primary screen, biochemical, uHTS; hit rate 0.33% among 360,000; Small ubiquitin-related modifier 1 (Homo sapiens), P63165; SUMO1 binding to a labelled peptide, TR-FRET, 1 h; inhibition, % at 20 µM; in the data active = inhibition above about 37%
Target sequence (P63165 whole entry, looked up): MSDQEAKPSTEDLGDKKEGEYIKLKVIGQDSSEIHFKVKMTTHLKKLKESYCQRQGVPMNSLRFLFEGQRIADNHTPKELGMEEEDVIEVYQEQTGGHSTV
DNMT1 inh = human DNMT1 methyltransferase inhibitors, primary screen, biochemical, molecular beacon, fluorescence, HinP1I cleavage, uHTS; inhibition (reported as % activation of signal), % at 10 µM; hit rate 0.83% among 360,000; DNA (cytosine-5)-methyltransferase 1 (Homo sapiens), P26358; AID 588458, 2011; in the data active = inhibition above about 50%
Scp1 inh = Scp-1 phosphatase inhibitors, primary screen, biochemical, colorimetric, uHTS. inhibition, % at 20 µM. Carboxy-terminal domain RNA polymerase II polypeptide A small phosphatase 1 (Homo …. hit rate 0.88% among 340,000. AID 493091, 2011. Recombinant Scp1, phosphopeptide, malachite green phosphate absorbance;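 active = inhibition above about 50% at 20 µM, limit read from the data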;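 also: plate controls were DMSO wells with enzyme for no effect and wells lacking enzyme for full effect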
Target sequence (Q9GZU7 76-261 limits assumed): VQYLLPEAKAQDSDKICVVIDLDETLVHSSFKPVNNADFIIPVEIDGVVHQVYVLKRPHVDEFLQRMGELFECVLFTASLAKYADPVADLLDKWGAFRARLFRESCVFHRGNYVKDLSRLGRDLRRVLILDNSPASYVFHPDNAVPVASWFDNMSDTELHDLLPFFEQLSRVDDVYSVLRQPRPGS
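Test system: SCP-1 phosphatase catalytic domain, residues 76-261; measured by: colorimetric phosphate reagent with accelerator and stabiliser, absorbance at 630 nm; timing: enzyme reaction 45 min at room temperature, colour 5 min, stabilisation 30 min; also added: Phosphorylated 17-residue peptide substrate; compound dosing: one concentration, 20 µM, with 1.0% DMSO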
NadD block = inhibitors of S. aureus NadD, primary screen, biochemical, colorimetric, uHTS. purified NadD enzyme, colorimetric absorbance read-out. inhibition, % at 20 µM. hit rate 0.78% among 360,000; in the data active = inhibition above about 26%
STEP block = STEP phosphatase inhibitors, primary screen, biochemical, fluorescence intensity, uHTS; inhibition, % at 20 µM; recombinant STEP, OMFP fluorogenic substrate; Tyrosine-protein phosphatase non-receptor type 5 (Homo sapiens), P54829; AID 588621, 2011; hit rate 0.25% among 360,000;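 active = inhibition at 20 µM, scaled per plate between control wells, above about 37%, limit read from the data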;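 also: 0% = DMSO with enzyme and substrate and 100% = substrate only without enzyme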
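medium = Bis-Tris buffer pH 6.0, 2.5 mM DTT, 0.005% Tween 20 | test system = STEP (striatal-enriched tyrosine phosphatase) enzyme, cell-free | measure = normalized % inhibition | compound dosing = 20 µM, 1% DMSO | also added = 25 µM OMFP | schedule = reaction 20 min, ambient temperature | measured by = fluorescence read at 480 nm ex / 540 nm em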
Scp-1 conf = Scp-1 phosphatase inhibitors, retest, confirmation, biochemical, colorimetric, single concentration | shares compounds with Scp1 inh | recombinant SCP-1 catalytic domain, phosphate release, malachite green absorbance | inhibition, % at 20 µM | hit rate 61% among 2,500;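 also: plate controls were DMSO with enzyme for no effect and buffer wells lacking enzyme for full effect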
MG interference = colorimetric readout interference by compounds, confirmation, artefact control for Scp-1 inhibitor project, biochemical, single concentration; 2,500 tested, under 10 active; Colorimetric interference counterscreen, malachite green absorbance 630 nm; apparent inhibition (interference), % at 20 µM; shares compounds with Scp1 inh;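 also: compounds added after enzyme reaction finished so only phosphate colour detection is probed; plate controls were DMSO wells with completed Scp-1 reaction for no effect and substrate wells lacking enzyme for full effect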
Scp-1 Tm shift = Scp-1 binding by thermal shift, confirmation, orthogonal assay for Scp-1 inhibitor project, biophysical, differential scanning fluorimetry; shares compounds with Scp1 inh; Recombinant SCP1, Sypro Orange thermal shift Tm; thermal shift relative to vanadate control, % at 40 µM; hit rate 25% among 1,500; AID 540329, 2011;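 active = substances whose mean melting-temperature shift, as a percentage of the reference inhibitor's shift, reaches about 5.3%, limit read from the data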;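 also: 0% = Tm of DMSO wells and 100% = Tm with sodium orthovanadate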
* hit, by the source's call; · = no result shown; ! = repeats disagree. This is a sample that favours compounds with a hit; in the whole collection about 2.3% have one here.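 The calls were made as follows, unless noted: active = inhibition of at least 30% at 20 µM; inactive = the rest.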

SMILES	LMPTP block	SUMO1 PPI mod	DNMT1 inh	Scp1 inh	NadD block	STEP block	others
c1ccc(CN2Cc3ccccc3-n3nncc3C2)nc1	-2	0	3	·	4	3
Cc1ccc(/C=C2/C(=O)NC(=O)N(CCc3ccc(F)cc3)C2=O)o1	0	9	4	-10	3	-1
COc1ccc(N2C(=O)NC(=O)/C(=C/c3ccc([N+](=O)[O-])s3)C2=O)cc1	14	38*	29	20	17	5
COC(=O)C1=C(c2ccc(Cl)c(C(F)(F)F)c2)C[C@@H]2CC[C@H]1N2C(=O)N1CCC(C)CC1	5	-3	-3	-2	-7	2
COc1ccc(OC(=O)N(C)C[C@@H]2OCc3cnnn3CCCC(=O)N([C@H](C)CO)C[C@H]2C)cc1	-2	3	5	·	-2	-2
O=C(O)CCn1cc(C=C2C(=O)NC(=S)NC2=O)c(-c2cc3ccccc3oc2=O)n1	0	10	53*	87*	2	2	Scp-1 conf=69*;MG interference=-9;Scp-1 Tm shift=-9
C[Se]C[C@@H](N)C(=O)O	0	0	7	68*	-3	-1	Scp-1 conf=31*;MG interference=-11;Scp-1 Tm shift=-23
CCOP(=O)(CCP(=O)(OCC)OCC)OCC.C[CH2][Sn]([Cl])([Cl])[CH2]C	-2	-2	-6	5	-1	-1
CC(C)[N+](C)(CCC(C(N)=O)(c1ccccc1)c1ccccc1)C(C)C	-1	1	3	99*	11	-1	Scp-1 conf=91*;MG interference=-7;Scp-1 Tm shift=-12
CN(C)[C@@H]1C(=O)C(C(N)=O)=C(O)[C@@]2(O)C(=O)C3=C(O)c4c(O)ccc(Cl)c4[C@@](C)(O)[C@H]3C[C@@H]12	5	-3	10	12	0	3
C[CH2][Hg][S]c1ccccc1C(=O)O	2	10	26	101*	10	2
O=C1NC(=O)N(c2ccccc2F)C(=O)/C1=C/c1ccc(Sc2nc3ccccc3[nH]2)o1	8	26	30	9	45*	2
O=C1C2CC(CN3CCCCC23)C2CCCCN12 (stereo not given)	-1	-2	-1	·	-1	1
C[N+]1(CC2COC(c3ccco3)O2)CCCCC1 (stereo not given)	0	-1	0	109*	16	-1	Scp-1 conf=84*;MG interference=-17;Scp-1 Tm shift=-16
CN(C)c1ccc(/C=C/C=C/c2sc3ccccc3[n+]2C)cc1	16	-45	-6	-4	-10	4
Cc1ccccc1NC(=O)N1Cc2ccccc2-n2nncc2C1	-1	3	2	·	3	4
O=C1NC(=O)N(Cc2ccc(F)cc2)C(=O)/C1=C\c1ccc(N2CCCC2)cc1	11	10	41	-5	33*	-1
CCOc1cc(C=O)ccc1O	-1	4	1	-4	-1	-2
